Source: PubChem BioAssay
Lmaj promast = inhibitors of Leishmania major promastigote growth; Leishmania major promastigotes, resazurin fluorescence viability; inhibition, % at 10 µM; 200,000 tested, 9% active; AID 1063;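 note: promastigotes grown with compound for 44 hours at 28 °C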
GSH bead fluor = compound fluoresces at 488/530 nm on GSH beads; 190,000 tested, 0.25% active; fluorescence (KMESF) at 10 µM; GSH beads flow cytometry, compound fluorescence 488/530 nm; active compounds read high; in the data active = fluorescence above about 89;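 note: glutathione beads carrying GST-tagged Bcl family fusion proteins plus one bare bead set; values are compound well signal with DMSO vehicle wells as background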
Avidin fluor = compound fluoresces at 488/530 nm on avidin beads. compound fluorescence 488/530 nm, flow cytometry; active compounds read high. fluorescence (KMESF) at 10 µM. 220,000 tested, 0.38% active; in the data active = fluorescence above about 47
ABCG2 inh = inhibitors of human ABCG2 transporter, ABCB1 counter-screen. IgMXP3 cells, JC-1 efflux, flow cytometry. inhibition, % at 6.6 µM. Q9UNQ0. 190,000 tested, 0.1% active. AID 1325;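 active = inhibition above 80%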;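 note: 0% = DMSO and 100% = nicardipine control wells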
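Test system: IgMXP3 cells (ABCG2) mixed with DDAO far-red-labelled CCRF-Adr cells (ABCB1). Reagent: JC-1 transporter substrate. Compound dosing: single test compound dose, 6.6 µM final. Times: 10 min compound exposure, 25 °C. Detection: flow cytometry of retained JC-1 fluorescence. Read-out basis: efflux inhibition in percent versus controls. Controls: nicardipine and DMSO wells.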
PKD1 kinase inh = inhibitors of human PKD1 kinase | AID 797 | 200,000 tested, 0.056% active | inhibition, % (test concentration not listed) | PKD1 kinase fluorescence polarization assay
Target sequence (Q15139 whole entry, looked up): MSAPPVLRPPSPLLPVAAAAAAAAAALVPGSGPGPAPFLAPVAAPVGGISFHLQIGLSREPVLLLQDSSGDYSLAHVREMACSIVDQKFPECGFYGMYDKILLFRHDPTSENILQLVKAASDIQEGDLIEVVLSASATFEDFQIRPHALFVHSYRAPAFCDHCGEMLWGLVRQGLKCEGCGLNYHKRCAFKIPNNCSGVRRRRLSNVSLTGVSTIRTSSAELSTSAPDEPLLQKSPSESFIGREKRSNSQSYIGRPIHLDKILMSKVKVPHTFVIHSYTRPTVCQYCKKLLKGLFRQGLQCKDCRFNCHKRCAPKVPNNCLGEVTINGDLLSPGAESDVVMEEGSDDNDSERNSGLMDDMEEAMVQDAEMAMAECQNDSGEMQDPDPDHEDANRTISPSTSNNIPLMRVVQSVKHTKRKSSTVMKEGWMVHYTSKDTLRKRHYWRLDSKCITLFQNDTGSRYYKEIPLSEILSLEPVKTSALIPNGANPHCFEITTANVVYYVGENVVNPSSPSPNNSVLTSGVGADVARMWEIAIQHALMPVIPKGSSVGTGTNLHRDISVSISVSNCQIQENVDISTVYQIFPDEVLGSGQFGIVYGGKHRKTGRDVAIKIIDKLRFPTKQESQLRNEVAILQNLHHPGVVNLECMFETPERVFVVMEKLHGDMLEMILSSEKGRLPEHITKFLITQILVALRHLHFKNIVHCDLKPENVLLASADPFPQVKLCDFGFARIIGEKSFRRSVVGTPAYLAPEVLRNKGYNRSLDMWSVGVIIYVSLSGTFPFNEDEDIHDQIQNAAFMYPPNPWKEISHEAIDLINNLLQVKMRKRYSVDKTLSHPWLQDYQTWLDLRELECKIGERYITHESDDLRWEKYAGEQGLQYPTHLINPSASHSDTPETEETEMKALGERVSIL
ABCB1 inh = blocks JC-1 efflux by human ABCB1 transporter; CCRF-Adr cells, flow cytometry; 190,000 tested, 0.067% active; inhibition, % at 6.6 µM; P08183; AID 1326; in the data active = inhibition above about 40%;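 note: 0% = vehicle and 100% = reference inhibitor; higher value means more JC-1 retained so stronger ABCB1 efflux block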
Numbers without * were called inactive; x = not tested or not shown. The sample as a whole holds a higher share of hits than the screen did. Cut-off read from the data, not from the text of the source, unless noted: active = inhibition above about 50%; inactive = the rest.

SMILES | Lmaj promast | GSH bead fluor | Avidin fluor | ABCG2 inh | PKD1 kinase inh | ABCB1 inh
C1=C(CCNCC2CC2)CCCC1 | 0 | 17 | 35 | 2 | -10 | 1
CC(Sc1nc2ccccc2n1C)C(=O)NC(c1ccccc1)c1ccccc1 (configuration not stated) | 100* | 16 | 5 | 15 | -2 | 1
O=C(CCC(=O)OCC(=O)c1ccc([N+](=O)[O-])cc1)NC1CCCCC1 | 77* | 6 | 9 | 2 | -6 | 0
CCc1cccc(NC(=O)Cn2c(=O)oc3cc(S(=O)(=O)N4CCOCC4)ccc32)c1 | -6 | 19 | 6 | 1 | 9 | 0
COc1cc(C=Nc2cccc(C)c2)c(O)c([N+](=O)[O-])c1 | 68* | 1 | 17 | -2 | -9 | 1
COC(=O)c1c(NC(=O)CN2CCC(C)CC2)c2c(C)cccc2n1C | 6 | 66 | 9 | 9 | 5 | 1
COc1ccc(C(CC(=O)O)NC(=O)c2ccccc2)cc1OC (configuration not stated) | -5 | 22 | 18 | 0 | -5 | 0
Cc1ccc(NC(=O)CCN2CCN(C/C=C/c3ccccc3)CC2)cc1C | 87* | 28 | 15 | 28 | -12 | 2
O=C(Nc1ccccc1N1CCOCC1)C1CCN(S(=O)(=O)c2ccccc2F)CC1 | 56* | 9 | 15 | 43 | 0 | 1
CC(C)(C)CC(=O)Nc1ccc(Nc2ccccc2)cc1 | -4 | 18 | 33 | -2 | -6 | 0
Cc1ccc(-c2nc(NCc3cccnc3)c3ccccc3n2)cc1 | 83* | 13 | 14 | 37 | -2 | 26
Cc1ccc(N2C(=N)/C(=C3/Nc4ccccc4S3)C(c3ccccc3)C2=O)cc1 (configuration not stated) | 100* | 11 | 10 | 3 | 4 | 4
COc1ccc(C(=O)Nc2c(Cl)cc(Cl)cc2C(=O)N2CCOCC2)cc1 | 6 | 9 | 5 | 6 | -2 | 3
Cc1ccc(S(=O)(=O)N(CC(=O)N=Nc2c(O)[nH]c3ccccc23)c2ccc(C)c(C)c2)cc1 | 96* | 10 | 11 | -4 | -3 | -1
O=C(O)/C=C/C(=O)N(CC1CCCO1)C1CC(=O)N(c2c(Cl)cccc2Cl)C1=O (configuration not stated) | x | x | 7 | x | x | x
CCOC(=O)CCCc1ccc(/C(C)=N/NC(N)=S)cc1 | x | x | 5 | x | x | x
COc1ccc(CCNC(=O)CSc2nncn2N)cc1OC | -3 | 30 | 5 | 1 | -7 | 0
CCCC[n+]1ccn(-c2nc3ccccc3nc2[N-]S(=O)(=O)c2ccc(C)cc2)c1 | 99* | 10 | 9 | 1 | 0 | 0
CCOC(=O)C1=C(N)Oc2cc(C)n(CCc3ccc(OC)c(OC)c3)c(=O)c2C1c1cccnc1 (configuration not stated) | 94* | 19 | 27 | 4 | -10 | 1
COCCN(C(=O)CCc1ccccc1OC)c1nnc(-c2cccnc2)s1 | 15 | 10 | 12 | 5 | -4 | 1
O=S(=O)(Nc1ccccc1)c1ccc2c(c1)CCO2 | x | x | 8 | x | x | x
CCOC(=O)CCC(NC(=O)CCCCCCCC(=O)NC(CCC(=O)OCC)C(=O)OCC)C(=O)OCC (configuration not stated) | 14 | 16 | 12 | -1 | 4 | 0
CCOc1ccccc1CN1C(=O)c2ccccc2C1C(=O)NCC1CCCO1 (configuration not stated) | -3 | 17 | 42 | 2 | -9 | 1
CC1CCN(S(=O)(=O)c2ccc(S(=O)(=O)N3CCCN(Cc4ccccc4)C3)cc2)CC1 | 86* | x | x | x | -2 | x
CCC(C)NS(=O)(=O)c1ccc(OCC(=O)NCc2cccnc2)cc1 (configuration not stated) | -3 | 257* | 4 | 1 | 5 | 0
SMILES | Lmaj promast | GSH bead fluor | Avidin fluor | ABCG2 inh | PKD1 kinase inh | ABCB1 inh
Cc1cc(C)nc(NC(=O)c2ccc(Cl)cc2Cl)n1 | 2 | 10 | 13 | 4 | 0 | 0
Cn1c(=O)oc2cc(S(=O)(=O)Nc3ccc4c(c3)OCO4)ccc21 | 66* | 21 | 10 | 6 | 8 | 3
O=C(CSC1=N/C(=C/c2ccco2)C(=O)N1c1ccc(OC(F)F)cc1)NC1CCS(=O)(=O)C1 (configuration not stated) | 0 | 27 | 8 | 1 | 5 | 0
O=C(COc1cccc(Cl)c1)Nc1ccc(N2CCOCC2)cc1 | -2 | 12 | 8 | 0 | 1 | 0
COCCCNCCCCOc1ccc(OCc2ccccc2)cc1 | 99* | 26 | 9 | 1 | -7 | 1
O=C(CN1CCN(c2ccccc2O)CC1)Nc1cccnc1Cl | -7 | 18 | 12 | 3 | -3 | 1
CCCCN(CCCC)c1nc(OC)nc(-n2nnc(C(C)=O)c2C)n1 | 63* | 17 | 33 | 10 | -1 | 3
COc1ccc(N2CCN(C(=O)CCc3ccc(S(=O)(=O)NCC(C)C)cc3)CC2)cc1 | 7 | 27 | 5 | 21 | 4 | 3
O=C(Nc1cccc2ccccc12)C12CC3CC(C1)CC(n1cnc([N+](=O)[O-])n1)(C3)C2 | 73* | 77 | 12 | 2 | -3 | 1
NS(=O)(=O)c1ccc(CCNCc2cc(Br)ccc2OCc2ccccc2F)cc1 | 38 | 9 | 3 | 10 | 0 | 5
O=C(CN1CCN(c2ccccn2)CC1)N(c1ccccc1)c1ccc2ccccc2c1 | 97* | 26 | 12 | 1 | -7 | 1
CCOC(=O)C(C)Sc1nc2c([nH]c3ccccc32)c(=O)n1C (configuration not stated) | 26 | 15 | 7 | 0 | -8 | 0
Cc1cccc(-c2cc(C(=O)NCc3ccccn3)c3ccccc3n2)c1 | 6 | 11 | 9 | 18 | -2 | 1
COc1ccccc1CNC(=O)C1CCC(CNc2c(N3CCC(C)CC3)c(=O)c2=O)CC1 (configuration not stated) | x | x | 6 | x | x | x
COc1ccc(NS(=O)(=O)c2cc(NC(=O)c3cnccn3)ccc2OC)cc1Br | 95* | 12 | 11 | -2 | 1 | 0
c1ccc(CSCc2nc3ccccc3[nH]2)cc1 | 60* | 5 | 8 | 3 | 6 | 0
O=C1c2ccccc2C(=O)N1c1ncn[nH]1 | x | x | 6 | x | x | x
COc1ccc(C(=O)CC(=O)C(=O)NCCc2cccc(C)c2)cc1 | 64* | 6 | 12 | 1 | -8 | 1
O=C(CSCc1ccccc1)Nc1cccc(C(=O)Nc2ccc(C(=O)O)cc2)c1 | -5 | 19 | 53* | 0 | -5 | 0
O=c1c(Cc2ccc(F)cc2)c(O)ccn1Cc1ccc(Cl)cc1Cl | 0 | 29 | 6 | -3 | -3 | -3
